Source: ChEMBL document CHEMBL4330096, “Discovery of potent and selective 5-azaindazole inhibitors of leucine-rich repeat kinase 2 (LRRK2) - Part 1” (Bioorg Med Chem Lett, 2019)

How the values were obtained:
[1] = target: RAC-alpha serine/threonine-protein kinase (Homo sapiens) (UniProt P31749); test: Inhibition of PKBa (unknown origin) at 10 uM relative to control
Procedure, shortened: (§1)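 Single-concentration screen of each compound against a 59-protein-kinase panel, run at 10 µM or 1 µM. Activity relative to control is shown as a heat map across the panel.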

[2] = target: Tyrosine-protein kinase BTK (Homo sapiens) (UniProt Q06187); test: Inhibition of BTK (unknown origin) at 10 uM relative to control
Procedure, shortened: (§2)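 Single-point screen of each compound against a panel of 59 protein kinases, at 1 or 10 μM. The panel data are also summarised as a rescaled geometric mean selectivity score.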

[3] = target: T1, Ephrin type-B receptor 3 (Homo sapiens) (UniProt P54753); test: Inhibition of EPHB3 (unknown origin) at 10 uM relative to control; procedure, shortened: as §2
T1 sequence (whole entry): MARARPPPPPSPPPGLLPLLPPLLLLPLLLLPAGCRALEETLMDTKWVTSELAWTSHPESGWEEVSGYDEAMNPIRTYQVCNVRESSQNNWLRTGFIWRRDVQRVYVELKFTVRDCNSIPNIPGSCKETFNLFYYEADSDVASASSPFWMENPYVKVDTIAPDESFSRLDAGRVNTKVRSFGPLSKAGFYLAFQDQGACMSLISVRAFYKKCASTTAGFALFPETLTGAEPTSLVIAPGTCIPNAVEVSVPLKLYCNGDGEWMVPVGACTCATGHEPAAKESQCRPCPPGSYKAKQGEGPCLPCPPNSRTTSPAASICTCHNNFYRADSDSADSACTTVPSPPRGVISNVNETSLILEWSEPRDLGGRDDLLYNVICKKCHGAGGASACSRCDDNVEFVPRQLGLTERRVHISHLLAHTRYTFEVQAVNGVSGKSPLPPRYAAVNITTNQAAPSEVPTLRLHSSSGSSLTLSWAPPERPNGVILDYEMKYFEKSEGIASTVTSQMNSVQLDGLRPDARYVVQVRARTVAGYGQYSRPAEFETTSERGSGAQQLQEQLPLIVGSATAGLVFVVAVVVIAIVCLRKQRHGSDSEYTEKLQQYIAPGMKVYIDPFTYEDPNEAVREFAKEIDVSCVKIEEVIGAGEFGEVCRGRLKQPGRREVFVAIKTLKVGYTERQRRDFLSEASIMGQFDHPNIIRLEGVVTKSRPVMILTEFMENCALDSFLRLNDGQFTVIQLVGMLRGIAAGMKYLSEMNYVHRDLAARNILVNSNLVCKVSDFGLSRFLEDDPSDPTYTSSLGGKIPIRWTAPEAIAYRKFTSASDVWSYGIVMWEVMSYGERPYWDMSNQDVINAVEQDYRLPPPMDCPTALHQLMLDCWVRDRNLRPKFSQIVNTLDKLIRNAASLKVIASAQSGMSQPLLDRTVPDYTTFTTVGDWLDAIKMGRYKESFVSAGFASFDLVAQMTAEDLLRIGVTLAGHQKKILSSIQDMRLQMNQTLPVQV

[4] = target: Serine/threonine-protein kinase N2 (Homo sapiens) (UniProt Q16513); test: Inhibition of PRK2 (unknown origin) at 10 uM relative to control; procedure, shortened: as §1
Chain of Serine/threonine-protein kinase N2 (Homo sapiens) (Q16513 whole entry, looked up): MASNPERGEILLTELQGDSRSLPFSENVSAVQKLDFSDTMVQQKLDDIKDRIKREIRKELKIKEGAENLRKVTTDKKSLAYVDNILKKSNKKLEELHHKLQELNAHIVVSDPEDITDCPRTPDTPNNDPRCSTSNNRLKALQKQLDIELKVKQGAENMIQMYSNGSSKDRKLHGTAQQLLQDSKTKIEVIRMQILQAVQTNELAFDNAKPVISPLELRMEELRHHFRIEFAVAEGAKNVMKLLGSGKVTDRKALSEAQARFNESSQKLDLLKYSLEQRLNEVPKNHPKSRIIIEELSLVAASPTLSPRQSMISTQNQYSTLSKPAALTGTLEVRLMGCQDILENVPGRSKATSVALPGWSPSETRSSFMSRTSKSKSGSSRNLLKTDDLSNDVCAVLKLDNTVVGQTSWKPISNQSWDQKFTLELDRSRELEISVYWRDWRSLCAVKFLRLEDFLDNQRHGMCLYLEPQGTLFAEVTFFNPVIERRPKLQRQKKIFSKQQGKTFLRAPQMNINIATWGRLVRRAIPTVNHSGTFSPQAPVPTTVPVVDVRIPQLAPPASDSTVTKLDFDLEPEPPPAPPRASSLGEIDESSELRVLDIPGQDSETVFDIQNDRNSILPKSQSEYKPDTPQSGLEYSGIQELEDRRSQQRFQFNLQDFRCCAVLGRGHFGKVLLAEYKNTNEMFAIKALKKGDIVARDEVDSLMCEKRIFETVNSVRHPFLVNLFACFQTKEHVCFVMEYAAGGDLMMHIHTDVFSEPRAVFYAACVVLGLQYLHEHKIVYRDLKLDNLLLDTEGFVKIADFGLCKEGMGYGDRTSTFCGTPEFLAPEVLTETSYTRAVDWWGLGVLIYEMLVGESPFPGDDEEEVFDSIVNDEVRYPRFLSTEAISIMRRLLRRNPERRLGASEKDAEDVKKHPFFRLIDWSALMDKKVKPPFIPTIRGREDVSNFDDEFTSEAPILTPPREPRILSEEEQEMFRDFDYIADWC

[5] = target: T2, Eukaryotic elongation factor 2 kinase (Homo sapiens) (UniProt O00418); test: Inhibition of EF2K (unknown origin) at 10 uM relative to control; procedure, shortened: as §2
T2 sequence (whole entry): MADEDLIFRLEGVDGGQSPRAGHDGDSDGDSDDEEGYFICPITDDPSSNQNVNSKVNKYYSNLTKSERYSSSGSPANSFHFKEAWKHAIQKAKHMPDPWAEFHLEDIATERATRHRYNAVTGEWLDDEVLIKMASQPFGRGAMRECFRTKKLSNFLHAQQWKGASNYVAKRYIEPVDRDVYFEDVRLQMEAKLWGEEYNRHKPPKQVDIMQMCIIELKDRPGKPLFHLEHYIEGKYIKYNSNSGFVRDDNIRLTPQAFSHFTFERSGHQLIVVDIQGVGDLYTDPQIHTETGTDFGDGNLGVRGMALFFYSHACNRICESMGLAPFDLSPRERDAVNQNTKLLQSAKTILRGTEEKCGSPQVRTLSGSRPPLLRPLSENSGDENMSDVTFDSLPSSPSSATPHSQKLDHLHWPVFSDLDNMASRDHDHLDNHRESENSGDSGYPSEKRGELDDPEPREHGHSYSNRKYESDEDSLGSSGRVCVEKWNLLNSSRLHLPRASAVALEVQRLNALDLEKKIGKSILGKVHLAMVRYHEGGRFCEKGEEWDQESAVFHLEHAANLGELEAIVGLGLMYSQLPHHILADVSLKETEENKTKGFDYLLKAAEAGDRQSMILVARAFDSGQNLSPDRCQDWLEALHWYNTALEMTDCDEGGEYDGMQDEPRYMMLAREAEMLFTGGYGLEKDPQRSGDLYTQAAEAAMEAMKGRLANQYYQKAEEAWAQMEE

[6] = target: T3, Protein kinase C zeta type (Homo sapiens) (UniProt Q05513); test: Inhibition of PKCz (unknown origin) at 10 uM relative to control; procedure, shortened: as §1
T3 sequence (whole entry): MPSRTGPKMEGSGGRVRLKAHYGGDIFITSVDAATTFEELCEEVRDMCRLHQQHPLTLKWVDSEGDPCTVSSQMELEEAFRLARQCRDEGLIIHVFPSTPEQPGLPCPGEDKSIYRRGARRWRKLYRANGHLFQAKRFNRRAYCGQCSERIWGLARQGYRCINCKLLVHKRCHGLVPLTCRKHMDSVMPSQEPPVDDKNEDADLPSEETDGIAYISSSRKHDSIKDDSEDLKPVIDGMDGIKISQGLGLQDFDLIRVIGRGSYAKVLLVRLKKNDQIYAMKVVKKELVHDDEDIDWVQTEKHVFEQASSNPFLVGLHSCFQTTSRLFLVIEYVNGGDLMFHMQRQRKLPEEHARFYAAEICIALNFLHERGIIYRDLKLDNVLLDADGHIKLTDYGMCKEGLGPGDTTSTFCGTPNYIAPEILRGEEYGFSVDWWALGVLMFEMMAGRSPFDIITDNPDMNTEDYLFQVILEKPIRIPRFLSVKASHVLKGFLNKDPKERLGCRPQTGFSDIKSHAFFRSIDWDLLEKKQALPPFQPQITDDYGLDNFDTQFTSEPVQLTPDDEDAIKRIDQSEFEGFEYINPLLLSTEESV

[7] = target: Proto-oncogene tyrosine-protein kinase Src (Homo sapiens) (UniProt P12931); test: Inhibition of Src (unknown origin) at 10 uM relative to control
Chain of Proto-oncogene tyrosine-protein kinase Src (Homo sapiens) (P12931 2-536 limits assumed): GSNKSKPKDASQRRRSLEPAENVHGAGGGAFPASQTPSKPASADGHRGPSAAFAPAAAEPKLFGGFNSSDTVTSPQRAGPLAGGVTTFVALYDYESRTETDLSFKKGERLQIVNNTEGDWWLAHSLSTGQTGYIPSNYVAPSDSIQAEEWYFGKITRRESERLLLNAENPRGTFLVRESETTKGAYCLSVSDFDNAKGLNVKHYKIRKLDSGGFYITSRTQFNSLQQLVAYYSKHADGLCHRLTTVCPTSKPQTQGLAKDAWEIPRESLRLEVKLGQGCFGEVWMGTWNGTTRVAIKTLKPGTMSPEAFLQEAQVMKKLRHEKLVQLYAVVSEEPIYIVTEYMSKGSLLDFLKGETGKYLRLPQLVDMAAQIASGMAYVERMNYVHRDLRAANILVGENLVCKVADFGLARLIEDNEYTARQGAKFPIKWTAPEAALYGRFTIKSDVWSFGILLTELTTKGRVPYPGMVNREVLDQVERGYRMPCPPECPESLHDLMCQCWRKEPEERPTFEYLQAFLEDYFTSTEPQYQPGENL
Procedure, shortened: (§3)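 Single-concentration screen across a panel of 59 protein kinases, with each compound tested at one fixed concentration. The read-out is residual kinase activity relative to control. Panel results are also condensed into a rescaled geometric mean (RGM) selectivity score.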

[8] = target: Leucine-rich repeat serine/threonine-protein kinase 2 (Homo sapiens, UniProt Q5S007, G2019S); test: Inhibition of recombinant human GST-tagged LRRK2 G2019S mutant catalytic domain (970 to 2527 residues) expressed in baculovirus expression system by radiometric assay
Chain of Leucine-rich repeat serine/threonine-protein kinase 2 (Q5S007 whole entry G2019S, the tested form may be a part): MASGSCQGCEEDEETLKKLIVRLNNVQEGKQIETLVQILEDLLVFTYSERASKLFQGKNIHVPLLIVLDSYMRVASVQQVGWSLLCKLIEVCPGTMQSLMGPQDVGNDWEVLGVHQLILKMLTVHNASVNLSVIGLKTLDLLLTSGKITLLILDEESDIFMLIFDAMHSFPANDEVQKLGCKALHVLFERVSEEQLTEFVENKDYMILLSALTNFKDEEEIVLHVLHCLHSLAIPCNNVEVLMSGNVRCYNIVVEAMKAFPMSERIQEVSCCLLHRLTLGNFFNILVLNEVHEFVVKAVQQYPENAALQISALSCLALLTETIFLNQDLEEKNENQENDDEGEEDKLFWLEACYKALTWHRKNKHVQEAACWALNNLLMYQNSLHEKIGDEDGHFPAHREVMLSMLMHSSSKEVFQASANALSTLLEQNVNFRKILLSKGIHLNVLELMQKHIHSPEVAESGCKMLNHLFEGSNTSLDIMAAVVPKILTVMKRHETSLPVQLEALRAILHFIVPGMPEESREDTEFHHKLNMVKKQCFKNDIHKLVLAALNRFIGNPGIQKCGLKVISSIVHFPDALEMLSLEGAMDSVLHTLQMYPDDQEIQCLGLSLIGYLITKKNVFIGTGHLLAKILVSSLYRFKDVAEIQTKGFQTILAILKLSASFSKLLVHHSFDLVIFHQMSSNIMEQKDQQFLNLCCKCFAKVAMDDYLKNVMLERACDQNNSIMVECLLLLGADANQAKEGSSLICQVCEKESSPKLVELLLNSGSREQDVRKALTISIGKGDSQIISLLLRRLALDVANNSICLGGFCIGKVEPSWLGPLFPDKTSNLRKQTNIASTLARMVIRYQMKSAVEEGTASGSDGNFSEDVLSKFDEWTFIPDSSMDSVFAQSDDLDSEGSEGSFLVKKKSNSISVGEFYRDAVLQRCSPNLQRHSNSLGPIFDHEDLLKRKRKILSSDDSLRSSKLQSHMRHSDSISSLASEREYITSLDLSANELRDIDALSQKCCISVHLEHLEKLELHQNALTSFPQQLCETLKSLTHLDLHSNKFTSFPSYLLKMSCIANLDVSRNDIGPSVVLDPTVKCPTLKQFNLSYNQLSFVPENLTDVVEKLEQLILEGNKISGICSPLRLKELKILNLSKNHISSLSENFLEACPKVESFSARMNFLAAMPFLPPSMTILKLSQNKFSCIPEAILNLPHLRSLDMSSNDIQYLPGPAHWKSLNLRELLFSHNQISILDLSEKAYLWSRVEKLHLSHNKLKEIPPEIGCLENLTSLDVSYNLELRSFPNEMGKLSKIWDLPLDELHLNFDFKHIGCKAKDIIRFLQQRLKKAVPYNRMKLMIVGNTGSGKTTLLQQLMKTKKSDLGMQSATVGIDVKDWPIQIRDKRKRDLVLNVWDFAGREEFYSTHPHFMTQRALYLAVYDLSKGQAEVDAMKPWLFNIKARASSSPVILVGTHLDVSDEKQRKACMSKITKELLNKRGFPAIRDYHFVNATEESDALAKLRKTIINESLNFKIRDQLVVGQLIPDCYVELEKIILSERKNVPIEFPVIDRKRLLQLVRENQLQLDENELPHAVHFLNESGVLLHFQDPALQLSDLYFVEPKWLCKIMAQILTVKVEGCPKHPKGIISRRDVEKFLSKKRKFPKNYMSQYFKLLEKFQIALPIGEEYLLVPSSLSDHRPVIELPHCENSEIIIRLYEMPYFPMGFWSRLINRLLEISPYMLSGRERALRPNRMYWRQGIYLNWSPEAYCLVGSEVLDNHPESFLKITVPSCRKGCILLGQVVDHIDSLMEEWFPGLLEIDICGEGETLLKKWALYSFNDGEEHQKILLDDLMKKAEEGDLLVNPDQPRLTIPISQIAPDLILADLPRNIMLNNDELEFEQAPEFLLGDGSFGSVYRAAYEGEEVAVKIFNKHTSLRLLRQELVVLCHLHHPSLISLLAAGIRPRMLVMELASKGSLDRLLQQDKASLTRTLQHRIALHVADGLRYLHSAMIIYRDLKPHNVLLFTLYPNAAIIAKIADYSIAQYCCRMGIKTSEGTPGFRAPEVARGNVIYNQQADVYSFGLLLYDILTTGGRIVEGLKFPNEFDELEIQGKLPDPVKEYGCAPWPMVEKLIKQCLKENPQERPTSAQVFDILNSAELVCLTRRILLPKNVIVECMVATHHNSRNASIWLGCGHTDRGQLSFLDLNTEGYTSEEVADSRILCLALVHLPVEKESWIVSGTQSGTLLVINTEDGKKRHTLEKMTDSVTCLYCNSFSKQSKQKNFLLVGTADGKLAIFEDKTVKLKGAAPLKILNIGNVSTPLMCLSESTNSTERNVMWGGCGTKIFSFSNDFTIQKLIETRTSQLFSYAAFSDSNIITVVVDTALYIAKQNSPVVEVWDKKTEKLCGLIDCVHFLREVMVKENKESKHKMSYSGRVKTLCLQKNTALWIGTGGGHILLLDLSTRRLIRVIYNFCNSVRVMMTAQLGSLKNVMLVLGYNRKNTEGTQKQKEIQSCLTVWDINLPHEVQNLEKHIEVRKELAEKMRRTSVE

Homo sapiens = organism: Homo sapiens; test: Inhibition of VEGFR (unknown origin) at 10 uM relative to control; procedure, shortened: as §3

Chain of RAC-alpha serine/threonine-protein kinase (Homo sapiens) (P31749 whole entry): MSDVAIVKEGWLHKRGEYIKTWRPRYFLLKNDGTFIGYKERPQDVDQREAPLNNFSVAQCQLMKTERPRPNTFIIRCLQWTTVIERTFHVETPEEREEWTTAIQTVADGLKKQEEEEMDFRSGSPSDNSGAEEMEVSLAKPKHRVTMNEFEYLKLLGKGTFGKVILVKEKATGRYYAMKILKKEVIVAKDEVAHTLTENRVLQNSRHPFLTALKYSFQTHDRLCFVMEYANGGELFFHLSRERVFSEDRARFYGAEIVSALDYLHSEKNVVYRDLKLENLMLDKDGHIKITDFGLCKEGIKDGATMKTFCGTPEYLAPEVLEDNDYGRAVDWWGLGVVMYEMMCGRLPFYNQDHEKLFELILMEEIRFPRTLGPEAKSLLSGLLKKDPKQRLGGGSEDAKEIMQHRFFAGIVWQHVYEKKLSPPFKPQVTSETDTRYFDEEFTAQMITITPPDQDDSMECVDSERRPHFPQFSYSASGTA

| Structure (SMILES) | inhibition [1] [%] | inhibition [2] [%] | inhibition [3] [%] | inhibition [4] [%] | inhibition [5] [%] | inhibition [6] [%] | inhibition [7] [%] | IC50 [8] [µM] | inhibition (Homo sapiens) [%] |
| --- | --- | --- | --- | --- | --- | --- | --- | --- | --- |
| Cc1n[nH]c2ccnc(OC3CCCCC3)c12 | 55 | 40 | 92 | 92 | 0 | 19 | 47 | 0.067 | 76 |
| Cc1n[nH]c2ccnc(Nc3ccccc3F)c12 | 34 | 26 | 39 | 50 | 0 | 0 | 23 | 0.15 | 67 |
| Cc1n[nH]c2ccnc(Nc3ccc4ncsc4c3)c12 |  | 10 |  |  |  |  |  | 0.13 to 0.38 |  |
| c1cc(-c2n[nH]c3ccnc(OC4CCOCC4)c23)cc(N2CCOCC2)n1 |  |  |  |  |  |  |  | 0.012 |  |
| CC(C)n1cc(-c2n[nH]c3ccnc(OC4CCOCC4)c23)cn1 |  |  |  |  |  |  |  | 0.011 |  |
| Cc1n[nH]c2ccnc(NC3CCCCC3)c12 | 29 | 70 | 39 | 63 | 0 | 0 | 0 | 0.39 | 43 |
